Compound activity (PubChem)
CAL PDZ FP-1 – inhibitors of human CAL PDZ peptide binding; Q9HD26; purified CAL PDZ, TMR-peptide fluorescence polarization, 1 h; inhibition, % at 20 µM; 330,000 tested, 0.02% active; AID 504414;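 active means highest replicate inhibition of at least 40%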;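 further: plate controls were DMSO neutral control wells for no effect and unlabeled competitor peptide control wells for full effect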
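Material: tagged CAL PDZ protein CerCALP, purified; buffer or medium: sodium phosphate/NaCl buffer pH 7.4 with TCEP, IgG, Thesit; also added: fluorescent TMR peptide probe; schedule: 1 h incubation at room temperature before polarization reading; technique: fluorescence polarization from S- and P-plane intensities, G-factor corrected; control set: unlabelled peptide and DMSO controls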
DDE Tn7 FP inh – disrupts Tn7 cyclic peptide binding to fibrin D-Dimer-E complex. P02675. FP displacement of FITC-Tn7 peptide from fibrin DD(E); 0% = median of compound wells per plate. inhibition, % at 8.3 µM. 370,000 tested, 0.13% active. AID 720508;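 active means inhibition above the mean of compounds falling within the control limits plus 3 SD of them, cut at about 14% in these data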;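 further: 0% = plate median of compound wells and 100% = 10 µM Aha-Tn7 peptide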
Target sequence (P02675 whole entry, looked up): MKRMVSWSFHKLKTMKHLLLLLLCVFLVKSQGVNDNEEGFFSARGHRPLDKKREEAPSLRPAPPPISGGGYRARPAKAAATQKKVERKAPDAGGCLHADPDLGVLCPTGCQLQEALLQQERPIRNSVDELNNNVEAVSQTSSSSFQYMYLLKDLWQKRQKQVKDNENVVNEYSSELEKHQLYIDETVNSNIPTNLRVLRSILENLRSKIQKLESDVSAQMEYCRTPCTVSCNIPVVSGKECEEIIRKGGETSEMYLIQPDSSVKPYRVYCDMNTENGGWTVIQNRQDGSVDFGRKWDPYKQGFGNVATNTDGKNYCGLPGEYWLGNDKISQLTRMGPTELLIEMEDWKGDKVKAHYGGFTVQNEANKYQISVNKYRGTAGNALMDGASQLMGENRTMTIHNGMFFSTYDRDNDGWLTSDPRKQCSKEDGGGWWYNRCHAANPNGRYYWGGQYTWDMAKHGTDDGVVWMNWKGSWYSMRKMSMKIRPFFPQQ
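Assay system: human fibrin DD(E) protein / Input: 2 µM fibrin DD(E) / Benchmarks: high control of 10 µM Aha-Tn7 peptide / Measured by: fluorescence polarization of the labelled Tn7 tracer / Medium: Tris buffer with calcium and detergent, pH 7.8 / Timing: 10 min compound pre-incubation, 3 h probe incubation at room temperature / Repeats: one replicate per compound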
CAL PDZ FP-2 – blocks peptide binding to the human CAL PDZ domain. purified CAL PDZ, TMR-peptide fluorescence polarization, 1 h. inhibition, % at 24.9 µM. Q9HD26. 300,000 tested, 0.92% active;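 active means mean inhibition of at least 30% with at least half of replicates also reaching 30%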;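 further: 0% = DMSO neutral control and 100% = excess unlabeled competitor peptide PRC23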
Tn6 DDE FP – disrupts Tn6 cyclic peptide binding to fibrin D-Dimer-E complex. P02675. Fibrin DD(E) TRITC-Tn6 fluorescence polarization displacement. inhibition, % at 8.3 µM. 370,000 tested, 0.21% active;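 active means inhibition above a per-campaign cutoff: mean of compounds within control limits plus 3 SD, cut at about 15% in these data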;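 further: 0% = median of all compound wells on the plate and 100% = blocking peptide control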
ARNT-TACC3 inh – disrupts binding between human ARNT and TACC3 | AID 623870 | inhibition, % at 9.99 µM | AlphaScreen His-ARNT PAS-B/GST-TACC3 binding, luminescence; TACC3 fragment carries E629A point mutation | 390,000 tested, 0.66% active;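 active means mean inhibition of replicates at least 50% and at least half of replicates each reaching 50%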;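 further: 0% = complete ARNT plus TACC3 wells and 100% = ARNT alone without TACC3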
GRK2 inh – inhibitors of human GRK2 displacing RNA aptamer | P25098 | bead flow cytometry, FAM-aptamer displacement from GRK2 | inhibition of aptamer binding, % at 10 µM | 330,000 tested, 0.59% active;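 active means inhibition of aptamer binding above 40%, roughly 3 SD of noise, on plates passing a quality check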;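 further: median bead fluorescence of bound FAM aptamer so fluorescent compounds give negative values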
* = called active by the depositor; . = no result shown; + = active, no number. Sampled rows, rich in hits. Any-hit rate of the full collection: about 1.8%.

SMILES	CAL PDZ FP-1	DDE Tn7 FP inh	CAL PDZ FP-2	Tn6 DDE FP	ARNT-TACC3 inh	GRK2 inh
CCc1noc(C)c1C(=O)N1CCCC(CCC(=O)NCc2ccc(F)c(F)c2)C1 (stereo not given)	22	-9	71*	4	11	0
c1ccc(-c2n[nH]c(-c3ccccn3)n2)cc1	-1	1	.	11	57*	0
CCOc1ccc2c(ccc(/C=C/c3cc(C)c4cccnc4c3O)[n+]2C)c1	0	.	-2	.	65*	.
C[C@H](CO)N1C[C@H](C)[C@H](CN(C)C(=O)Cc2ccccc2)OCCCC[C@H](C)Oc2ccc(NC(=O)Nc3cccc4ccccc34)cc2C1=O	.	.	.	.	-11	.
O=C(O)c1c(-c2ccc(Cl)cc2)cn2ccccc12	-2	-3	100*	5	5	7
Cc1cc(C)cc(-n2ncc3c2CCCC3NC(=O)C2CCC2)c1 (stereo not given)	-1	5	53*	7	-2	3
Cc1[nH]n(-c2ccccc2)c(=O)c1/C=N/NC(=O)C(C)C	0	2	.	2	70*	2
O=C(O)c1ccccc1CSc1nnnn1-c1ccccc1	.	8	81*	1	6	7
Cc1cccc(NC(=O)Cn2cnc3c(oc4ccccc43)c2=O)c1C	62*	-4	-6	-1	-4	0
O=C(CNS(=O)(=O)c1ccc2ccccc2c1)OCc1csc(-c2ccccc2)n1	-2	3	-4	0	-1	100*
Cc1onc(-c2ccccc2)c1C(=O)NC(=S)NNC(=O)c1ccccc1O	1	1	-1	-1	58*	2
C/C(N)=C(/C#N)C(=O)COc1ncnc2ccccc12	0	-3	-5	1	-8	0
C[C@@H]1CCCCO[C@@H](CN(C)C)[C@H](C)CN([C@@H](C)CO)C(=O)c2cc(NC(=O)Nc3ccc(C(F)(F)F)cc3)ccc2O1	.	.	.	.	6	.
O=C(Nc1ccccc1C(=O)Nc1ccncc1)c1ccccc1	-2	-5	43*	0	-5	0
O=C(NNC1=Nc2cccc3cccc1c23)c1ccc(Br)cc1	1	-4	5	-2	5	0
CCN=c1scc(-c2ccccc2)n1/N=C/c1ccccn1	0	.	-2	.	61*	1
Cc1ccc(-n2nc(C)c3c(=O)[nH]c(C(F)(F)F)nc32)cc1	.	.	.	.	.	1
CN1CCN(C(=O)C[C@@H]2C[C@@H]3c4cc(NC(=O)c5ccc6c(c5)OCO6)ccc4O[C@@H]3[C@@H](CO)O2)CC1	.	.	.	.	6	.
C/C(=N\Nc1nnc(C)c(=O)[nH]1)C(=O)O	1	6	0	3	66*	0
O=C(NCCN1CCOCC1)c1cc(-c2cccc(O)c2)on1	-2	-1	-1	8	-7	0
CCc1ccc(-c2nc(CS(=O)CC(=O)NCc3ccccc3)c(C)o2)cc1 (stereo not given)	-1	5	71*	2	0	0
CC(=O)c1nc(N2C(=O)CC(Cc3cc(C)cc(C)c3)C2=O)sc1C (stereo not given)	-1	-1	-7	0	-2	2
Cc1ccc(O)c(CNc2cccc3cccnc23)c1	0	1	-1	0	37	0
Cc1onc(-c2ccccc2)c1C(=O)NC(=S)NNC(=O)c1ccc(O)cc1O	-1	1	-5	15	95*	0
CC(C)NC(=O)N(C)C[C@H]1Oc2cc(C3=CCCC3)ccc2S(=O)(=O)N([C@@H](C)CO)C[C@@H]1C	.	.	.	.	8	.
Cc1[nH]ccc(=O)c1OCc1ccccc1	0	-7	-5	7	0	0
Cc1ccc(S(=O)(=O)Nc2ccc3c(c2)C(=O)N([C@@H](C)CO)C[C@@H](C)[C@H](CN(C)C(=O)Nc2cccc4ccccc24)O3)cc1	.	.	.	.	-5	.
Cc1cccc(N2NC(=O)/C(=C/c3ccc(-c4ccc(Cl)c(C(=O)O)c4)o3)C2=O)c1	0	-4	97*	-4	-6	.
O=C(CCc1c[nH]c2ccccc12)NCCc1ccc(Cl)cc1	-1	0	36*	1	2	0
COc1ccccc1N(C)S(=O)(=O)c1ccc(C(=O)Nc2cccc(S(=O)(=O)N3CCOCC3)c2)cc1	-1	-3	-4	-4	0	.
